Active and inactive are the calls of the source. The calls are words filed in the database; no cut-off is given here.

Data set [1] relates to Mus musculus. Nature of the data set: Neurotoxicity in mouse assessed as minimum motor impairment at 300 mg/kg, ip after 4 hrs by rotarod test. It is filed as toxicity, organism-based. Also on record: dose 300 mg/kg, route intraperitoneal. The following applies: in vivo. The essentials:
(§1)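 Rotorod test for minimal motor impairment in mice given 30, 100 or 300 mg/kg i.p. at 0.01 mL/g, using sets of one, three and one animals, at 0.5 h and 4.0 h. Animals are observed at each dose and time. Score is N/F, the number showing toxicity over the number tested.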
(In general: The rotarod test checks motor coordination on a turning rod.)

For data set [2], the system named is Mus musculus. Nature of the data set: Neurotoxicity in mouse assessed as minimum motor impairment at 30 mg/kg, ip after 4 hrs by rotarod test. Particulars: in vivo. Format: toxicity, organism-based. Also on record: dose 30 mg/kg, route intraperitoneal. The method in brief:
as §1

The test system of data set [3] is Mus musculus. Nature of the data set: Neurotoxicity in mouse assessed as minimum motor impairment at 30 mg/kg, ip after 0.5 hrs by rotarod test. Format: toxicity, organism-based. Also on record: dose 30 mg/kg, route intraperitoneal. Particulars: in vivo. The essentials: as §1
The subject of data set [4] is Mus musculus. Nature of the data set: Anticonvulsant activity in mouse assessed as protection against maximal electroshock-induced seizures at 100 mg/kg, ip after 0.5 hrs. It is filed as functional, organism-based. More on the design: dose 100 mg/kg. The method in brief:
(§2)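 Mouse Test 1: i.p. dosing at 0.01 mL/g. Sets of one, three and one animals receive 30, 100 and 300 mg/kg respectively, each tested at 0.5 h and 4.0 h. Score is N/F, the number of animals protected over the number tested. Screening performed by NINDS following the ADD program protocol.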
(In general: The maximal electroshock test induces tonic seizures with an electrical stimulus.)

Data set [5] deals with Mus musculus. Nature of the data set: Anticonvulsant activity in mouse assessed as protection against subcutaneous pentylenetetrazole-induced seizures at 300 mg/kg, ip after 0.5 hrs. It is filed as functional, organism-based. More on the design: dose 300 mg/kg.
Data set [6] deals with Mus musculus. Kind of data set: Anticonvulsant activity in mouse assessed as protection against maximal electroshock-induced seizures at 300 mg/kg, ip after 0.5 hrs. It is filed as functional, organism-based. Also on record: dose 300 mg/kg. The method in brief: as §2
The nature of data set [7]: Octanol-phosphate buffer partition coefficient, log P of the compound. It is filed as physicochemical. The essentials:
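Octanol and phosphate buffer partition run at room temperature (29 °C). After separation, the phases are membrane-filtered and drug in the aqueous phase is measured by UV. PC = (Ct − Ca)/Ca, where Ct is total drug concentration and Ca is aqueous-phase concentration.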

For data set [8], the system named is Mus musculus. Nature of the data set: Anticonvulsant activity in mouse assessed as protection against maximal electroshock-induced seizures at 30 mg/kg, ip after 4 hrs. It is filed as functional, organism-based. Also on record: dose 30 mg/kg. The method in brief: as §2
Data set [9] relates to Mus musculus. Nature of the data set: Anticonvulsant activity in mouse assessed as protection against maximal electroshock-induced seizures at 300 mg/kg, ip after 4 hrs. It is filed as functional, organism-based. More on the design: dose 300 mg/kg. The method in brief:
as §2

For data set [10], the system named is Mus musculus. Kind of data set: Anticonvulsant activity in mouse assessed as protection against subcutaneous pentylenetetrazole-induced seizures at 30 mg/kg, ip after 4 hrs. Format: functional, organism-based. More on the design: dose 30 mg/kg.
Data set [11] has as its system Mus musculus. Kind of data set: Anticonvulsant activity in mouse assessed as protection against subcutaneous pentylenetetrazole-induced seizures at 100 mg/kg, ip after 0.5 hrs. More on the design: dose 100 mg/kg. Format: functional, organism-based.
The subject of data set [12] is Mus musculus. Nature of the data set: Anticonvulsant activity in mouse assessed as protection against maximal electroshock-induced seizures at 30 mg/kg, ip after 0.5 hrs. Format: functional, organism-based. More on the design: dose 30 mg/kg. The essentials:
as §2

For data set [13], the system named is Mus musculus. Nature of the data set: Anticonvulsant activity in mouse assessed as protection against subcutaneous pentylenetetrazole-induced seizures at 300 mg/kg, ip after 4 hrs. It is filed as functional, organism-based. Also on record: dose 300 mg/kg.
Data set [14] concerns Mus musculus. Kind of data set: Anticonvulsant activity in mouse assessed as protection against subcutaneous pentylenetetrazole-induced seizures at 100 mg/kg, ip after 4 hrs. Format: functional, organism-based. Also on record: dose 100 mg/kg.
The subject of data set [15] is Mus musculus. Nature of the data set: Neurotoxicity in mouse assessed as minimum motor impairment at 300 mg/kg, ip after 0.5 hrs by rotarod test. Particulars: in vivo. More on the design: dose 300 mg/kg, route intraperitoneal. It is filed as toxicity, organism-based. The method in brief: as §1
The subject of data set [16] is Mus musculus. Nature of the data set: Neurotoxicity in mouse assessed as minimum motor impairment at 100 mg/kg, ip after 0.5 hrs by rotarod test. Particulars: in vivo. Format: toxicity, organism-based. Also on record: dose 100 mg/kg, route intraperitoneal. The method in brief: as §1
Data set [17] concerns Mus musculus. Nature of the data set: Neurotoxicity in mouse assessed as minimum motor impairment at 100 mg/kg, ip after 4 hrs by rotarod test. Also on record: dose 100 mg/kg, route intraperitoneal. The following applies: in vivo. It is filed as toxicity, organism-based. The method in brief: as §1
The test system of data set [18] is Mus musculus. Kind of data set: Anticonvulsant activity in mouse assessed as protection against maximal electroshock-induced seizures at 100 mg/kg, ip after 4 hrs. Format: functional, organism-based. More on the design: dose 100 mg/kg. The essentials:
as §2

Data set [19] relates to Mus musculus. Kind of data set: Anticonvulsant activity in mouse assessed as protection against subcutaneous pentylenetetrazole-induced seizures at 30 mg/kg, ip after 0.5 hrs. Format: functional, organism-based. Also on record: dose 30 mg/kg.

As for `COc1ccccc1NC(=S)NC(=O)Nc1ccc2c(c1)C(=O)C(=O)N2Cc1ccccc1Cl`, the Activity entry in data set [1], in [2], in data set [3], in data set [15], in data set [16] and in data set [17] was “Non-toxic” each time. The result in data set [4], in [5], in data set [6], in [8], in [9] and in data set [10] was inactive. Also, the result in data set [11], in data set [12], in data set [13], in data set [14], in data set [18] and in data set [19] was inactive. For the same compound, the logP in data set [7] came out at 3.18.
On to `Cc1ccccc1NC(=S)NC(=O)Nc1ccc2c(c1)C(=O)C(=O)N2Cc1ccccc1`, for which the Activity result in [1], in data set [2], in [3], in data set [15], in data set [16] and in data set [17] was “Non-toxic” in each case. Besides, the result in [4], in data set [5], in [6], in data set [8], in data set [9] and in data set [10] was inactive. For the same compound, the result in data set [11], in data set [12], in data set [13], in data set [14], in data set [18] and in data set [19] was inactive. The compound further came in with a logP in [7] of 2.98.
Regarding `O=C(NC(=S)Nc1ccccc1)Nc1ccc2c(c1)C(=O)C(=O)N2Cc1ccccc1`, the Activity entry in [1], in data set [2], in data set [3], in data set [15], in data set [16] and in data set [17] was “Non-toxic” in each case. The result in data set [4], in data set [5], in data set [6], in data set [8], in [9] and in data set [10] was inactive. Also, the result in data set [11], in [12], in data set [13], in data set [14], in data set [18] and in data set [19] was inactive. Moreover, the log partition coefficient (logP) in data set [7] turned out to be 2.48.
`Cc1ccc(NC(=S)NC(=O)Nc2ccc3c(c2)C(=O)C(=O)N3Cc2ccccc2)cc1`: the Activity result in data set [1], in [2], in [3], in data set [15], in [16] and in data set [17] was “Non-toxic” throughout. Further, the result in data set [4], in data set [5], in data set [6], in data set [8], in data set [9] and in data set [10] was inactive. The outcome in data set [11], in data set [12], in data set [13], in data set [14], in data set [18] and in [19] was inactive. The compound also had a lipophilicity (logP) in data set [7] of 2.96.
Take `Cc1cccc(NC(=S)NC(=O)Nc2ccc3c(c2)C(=O)C(=O)N3Cc2ccccc2Cl)c1`: the Activity entry in data set [1], in data set [2], in data set [3], in [15], in data set [16] and in [17] was “Non-toxic” throughout. Further, the result in [4], in data set [5], in data set [6], in [8], in data set [10] and in [11] was inactive. Moreover, the result in data set [12], in data set [14], in [18] and in [19] was inactive. Moreover, the logP in data set [7] was found to be 3.72. In addition, the outcome in data set [9] and in data set [13] was Active.
As to `COc1cccc(NC(=S)NC(=O)Nc2ccc3c(c2)C(=O)C(=O)N3Cc2ccccc2)c1`, the Activity result in [1], in data set [2], in [3], in [15], in [16] and in data set [17] was “Non-toxic” each time. Further, the outcome in data set [4], in [5], in [6], in data set [8], in data set [9] and in data set [10] was inactive. For the same compound, the outcome in data set [11], in [12], in [13], in data set [14], in data set [18] and in data set [19] was inactive. For the same compound, the lipophilicity (logP) in data set [7] is 2.4.
Take `COc1ccc(NC(=S)NC(=O)Nc2ccc3c(c2)C(=O)C(=O)N3Cc2ccccc2Cl)cc1`: the Activity entry in data set [1], in [2], in data set [3], in data set [15], in data set [16] and in data set [17] was “Non-toxic” throughout. For the same compound, the result in [4], in [5], in data set [6], in [8], in [9] and in data set [10] was inactive. For the same compound, the result in [11], in [12], in data set [13], in [14], in data set [18] and in [19] was inactive. In data set [7], this compound yielded a logP of 3.24.

Broadly, the logP is a log measure of how a compound divides between an organic and an aqueous phase. A high value points to higher lipophilicity.
